Consider one compound from ChEMBL document CHEMBL4765345, “Design, synthesis, and biological evaluation of dual targeting inhibitors of histone deacetylase 6/8 and bromodomain BRPF1” (Eur J Med Chem, 2020).

Test [1] deals with T1, Histone deacetylase 8 (Homo sapiens, UniProt Q9BY41).
T1 sequence (Q9BY41 whole entry): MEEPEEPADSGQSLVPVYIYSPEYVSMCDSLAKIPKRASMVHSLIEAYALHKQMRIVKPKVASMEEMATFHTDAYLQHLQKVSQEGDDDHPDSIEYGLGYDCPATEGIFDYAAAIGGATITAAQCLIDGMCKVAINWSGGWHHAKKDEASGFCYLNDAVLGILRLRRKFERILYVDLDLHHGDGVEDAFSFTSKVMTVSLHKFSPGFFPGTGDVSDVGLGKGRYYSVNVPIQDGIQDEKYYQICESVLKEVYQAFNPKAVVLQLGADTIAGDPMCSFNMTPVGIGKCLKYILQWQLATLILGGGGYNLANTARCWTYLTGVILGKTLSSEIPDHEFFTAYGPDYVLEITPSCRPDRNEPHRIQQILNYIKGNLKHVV
In words: Inhibition of human recombinant HDAC8 using H2N-Arg-His-Lys(Ac)-Lys(Ac)-AMC as substrate after 90 mins by fluorescence based micro plate assay.

Test [2] has as its system THP-1. In words: Antiproliferative activity against human THP-1 assessed as reduction in cell growth at 100 uM by CellTiter-non radioactive cell proliferation assay. Format: functional.
The target in test [3] is T2, Protein deacetylase HDAC6 (Homo sapiens) (UniProt Q9UBN7).
T2 sequence (whole entry): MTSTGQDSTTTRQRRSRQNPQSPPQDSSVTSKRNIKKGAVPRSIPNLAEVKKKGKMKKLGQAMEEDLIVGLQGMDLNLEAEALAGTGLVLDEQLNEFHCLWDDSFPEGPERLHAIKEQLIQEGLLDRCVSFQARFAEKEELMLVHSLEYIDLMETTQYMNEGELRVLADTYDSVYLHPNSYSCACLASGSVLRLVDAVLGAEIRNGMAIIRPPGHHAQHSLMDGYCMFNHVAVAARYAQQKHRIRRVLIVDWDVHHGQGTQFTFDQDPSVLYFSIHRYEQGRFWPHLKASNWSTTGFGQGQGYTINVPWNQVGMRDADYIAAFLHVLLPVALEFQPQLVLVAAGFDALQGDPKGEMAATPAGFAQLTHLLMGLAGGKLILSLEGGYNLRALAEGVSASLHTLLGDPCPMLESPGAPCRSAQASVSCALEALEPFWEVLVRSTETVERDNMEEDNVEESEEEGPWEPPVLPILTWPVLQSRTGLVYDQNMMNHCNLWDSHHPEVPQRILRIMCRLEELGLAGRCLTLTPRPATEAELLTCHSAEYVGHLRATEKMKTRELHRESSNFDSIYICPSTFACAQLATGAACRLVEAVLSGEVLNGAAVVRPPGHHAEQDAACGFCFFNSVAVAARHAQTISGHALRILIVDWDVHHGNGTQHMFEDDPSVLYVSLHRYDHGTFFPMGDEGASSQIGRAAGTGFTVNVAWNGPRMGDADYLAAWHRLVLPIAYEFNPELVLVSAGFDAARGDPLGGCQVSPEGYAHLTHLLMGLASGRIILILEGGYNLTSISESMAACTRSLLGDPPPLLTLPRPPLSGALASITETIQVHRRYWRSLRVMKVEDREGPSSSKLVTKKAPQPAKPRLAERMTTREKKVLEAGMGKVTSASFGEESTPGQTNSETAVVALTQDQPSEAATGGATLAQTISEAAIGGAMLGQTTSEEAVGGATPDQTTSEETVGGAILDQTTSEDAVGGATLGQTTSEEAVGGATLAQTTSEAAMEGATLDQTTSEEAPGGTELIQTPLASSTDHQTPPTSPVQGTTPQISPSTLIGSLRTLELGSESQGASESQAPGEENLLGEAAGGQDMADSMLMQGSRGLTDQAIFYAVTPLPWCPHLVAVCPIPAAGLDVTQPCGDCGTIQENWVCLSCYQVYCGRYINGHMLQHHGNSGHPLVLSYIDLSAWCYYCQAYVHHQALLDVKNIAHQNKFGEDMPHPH
In words: Inhibition of recombinant human HDAC6 at 10 uM using Z-(Ac)Lys-AMC as substrate after 90 mins by fluorescence based micro plate assay. A digest of the protocol:
(§1)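 Recombinant human HDAC1 or HDAC6 incubated 90 min at 37 °C with 10.5 μM ZMAL (Z-(Ac)Lys-AMC) and increasing inhibitor concentrations, using a homogeneous fluorescence assay. Fluorescence read at Ex 390/Em 460 nm.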

The test system of test [4] is HL-60. In words: Antiproliferative activity against human HL60 assessed as reduction in cell growth at 4 uM by CellTiter-non radioactive cell proliferation assay. Format: functional. A digest of the protocol:
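HL60 cells plated at 5000 per well and given inhibitor or DMSO vehicle immediately. Compounds diluted from 200x DMSO stocks; three replicates per concentration. Growth read by CellTiter 96 Aqueous (MTS) assay. GI50 is the concentration cutting metabolically active cells by 50% versus DMSO control, taken from absorbance against log concentration.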

Test [5] has as its target T3, Histone deacetylase 1 (Homo sapiens, UniProt Q13547). The test is described as follows: Inhibition of recombinant human HDAC1 at 10 uM using Z-(Ac)Lys-AMC as substrate after 90 mins by fluorescence based micro plate assay. A digest of the protocol:
as §1

Test [6] concerns HL-60. The test is described as follows: Antiproliferative activity against human HL60 assessed as reduction in cell growth at 100 uM by CellTiter-non radioactive cell proliferation assay. Format: functional.
For test [7], the target named is T3, Histone deacetylase 1. In words: Inhibition of recombinant human HDAC1 at 1 uM using Z-(Ac)Lys-AMC as substrate after 90 mins by fluorescence based micro plate assay. The gist of the method: as §1

pIC50: −log10 of the molar value.

T3 sequence (Q13547 whole entry): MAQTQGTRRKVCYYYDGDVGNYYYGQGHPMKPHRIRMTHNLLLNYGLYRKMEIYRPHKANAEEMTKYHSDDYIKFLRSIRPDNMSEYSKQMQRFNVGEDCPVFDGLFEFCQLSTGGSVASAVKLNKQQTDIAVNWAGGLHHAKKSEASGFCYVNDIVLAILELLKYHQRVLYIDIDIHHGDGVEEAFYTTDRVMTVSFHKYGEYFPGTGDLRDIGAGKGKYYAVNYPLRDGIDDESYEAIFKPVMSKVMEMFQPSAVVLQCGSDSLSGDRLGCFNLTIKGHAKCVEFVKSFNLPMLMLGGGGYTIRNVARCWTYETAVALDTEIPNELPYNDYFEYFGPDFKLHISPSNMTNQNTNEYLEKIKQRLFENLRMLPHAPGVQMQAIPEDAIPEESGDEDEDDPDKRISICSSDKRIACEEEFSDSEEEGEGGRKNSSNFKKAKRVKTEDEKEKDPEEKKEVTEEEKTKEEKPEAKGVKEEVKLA

One may read the pIC50 as the negative decadic logarithm of the IC50, by convention in mol/L. Broadly, the inhibition is the change of the read-out against control, counted positive when it falls. `COc1ccc(C(=O)NO)cc1S(=O)(=O)Nc1ccc2c(c1)cc(C)c(=O)n2C`: the pIC50 in test [1] is 6.35. In addition, the inhibition at 100 µM in test [2] stood at 43%; in test [6], 39%. Besides, the inhibition came to 64% in test [3], 38% in test [5] and 6% in test [7]. Besides, in test [4], the inhibition at 4 µM came to 25%.
